# PubChem BioAssay AID624095 (The Scripps Research Institute Molecular Screening Center, 2012)
# The source made the active and inactive calls.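 How the source made its calls: active means MIC at a fourfold reduction of 10 µM or lower; inactive means MIC at a fourfold reduction above 10 µM.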
# Tested on: not listed separately
# Assay: imipenem potentiation in IMP-1 P. aeruginosa isolate, late-stage follow-up, VIM-2 MBL inhibitor project, strain KN20, clinical isolate, powder samples (AID 624095)
# Settings: IMP-1 P. aeruginosa KN20 growth with imipenem, OD600; measured here: max imipenem fold potentiation; stronger effect = higher value
# Summary of the method: (§1)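 Test system: log-phase bacterial cells in broth / Buffer or medium: Mueller-Hinton broth with adjusted cations (CAMHB) / Reagent: imipenem in two-fold serial dilutions, orthogonal to compound / Compound: checkerboard two-fold serial dilutions, compound across rows / Incubation: bacterial incubation of at least 18 h, 37 °C, aerobic / Detection: turbidity measured by optical absorbance / Read-out: MIC per CLSI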
row,SMILES,fold potentiation
1,CN1CCN(NC(=O)CN2C(=O)/C(=C/c3c(Cl)ccc(C(F)(F)F)c3Cl)SC2=S)CC1,2
2,CN1CCN(NC(=O)CN2C(=O)/C(=C/c3c(Cl)ccc(Cl)c3Cl)SC2=S)CC1,2
3,CN1CCN(NC(=O)CN2C(=O)/C(=C/c3c(F)cccc3Cl)SC2=S)CC1,2

# Tested on: IMP-1 P. aeruginosa KN20 growth with imipenem, OD600
# Assay: as above
# Settings: not given
# Summary of the method: as §1
row,SMILES,MIC
1,CN1CCN(NC(=O)CN2C(=O)/C(=C/c3c(C(F)(F)F)ccc(Cl)c3Cl)SC2=S)CC1,> 50 µM (inactive)
2,O=C(CN1C(=O)/C(=C/c2c(Cl)cccc2Cl)SC1=S)NCc1ccccn1,> 100 µM (inactive)
3,CN1CCN(NC(=O)CN2C(=O)/C(=C/c3c(Cl)ccc(C(F)(F)F)c3Cl)SC2=S)CC1,> 50 µM (inactive)
4,CN1CCN(C(=O)CN2C(=O)/C(=C/c3c(Cl)ccc(Cl)c3Cl)SC2=S)CC1,> 50 µM (inactive)
5,O=C(CN1C(=O)/C(=C/c2c(Cl)ccc(Cl)c2Cl)SC1=S)NCc1ccccn1,> 50 µM (inactive)
6,CC(C)(C)OC(=O)N1CCN(NC(=O)CN2C(=O)/C(=C/c3c(Cl)ccc(Cl)c3Cl)SC2=S)CC1,> 50 µM (inactive)
7,O=C(O)CN1C(=O)/C(=C/c2c(F)cccc2C(F)(F)F)SC1=S,> 50 µM (inactive)
8,CN1CCN(NC(=O)CN2C(=O)/C(=C/c3c(F)cccc3C(F)(F)F)SC2=S)CC1,> 50 µM (inactive)
9,CCN(CC)OC(=O)CN1C(=O)/C(=C/c2c(Cl)cccc2Cl)SC1=S,> 100 µM (inactive)

# Further lines, results first:
row,MIC,SMILES
1,> 50 µM (inactive),O=C(CN1C(=O)/C(=C/c2c(Cl)cccc2Cl)SC1=S)NN1CCN(Cc2ccccc2)CC1
2,> 50 µM (inactive),CC(C)N1CCN(NC(=O)CN2C(=O)/C(=C/c3c(Cl)cccc3Cl)SC2=S)CC1
3,> 50 µM (inactive),CC(=O)N1CCN(NC(=O)CN2C(=O)/C(=C/c3c(Cl)cccc3Cl)SC2=S)CC1
4,> 100 µM (inactive),CN1CCN(NC(=O)CN2C(=O)/C(=C/c3c(Cl)cccc3Cl)SC2=S)CC1
5,> 50 µM (inactive),O=C(CN1C(=O)/C(=C/c2c(Cl)ccc(Cl)c2Cl)SC1=S)NN1CCCCC1
6,> 50 µM (inactive),O=C(CN1C(=O)/C(=C/c2c(Cl)cccc2Cl)SC1=S)NN1CCNCC1
7,> 100 µM (inactive),O=C(O)CN1C(=O)/C(=C/c2c(Cl)cccc2Cl)SC1=S
8,> 50 µM (inactive),O=C(CN1C(=O)/C(=C/c2c(Cl)cccc2Cl)SC1=S)NN1CCN(C(=O)c2ccccc2)CC1
9,> 50 µM (inactive),CN1CCN(NC(=O)CN2C(=O)/C(=C/c3c(Cl)ccc(Cl)c3Cl)SC2=S)CC1
10,> 100 µM (inactive),CC(C)(C)OC(=O)N1CCN(NC(=O)CN2C(=O)/C(=C/c3c(Cl)cccc3Cl)SC2=S)CC1
11,> 50 µM (inactive),O=C(CN1C(=O)/C(=C/c2c(Cl)ccc(Cl)c2Cl)SC1=S)NN1CCNCC1
12,> 100 µM (inactive),O=C(CN1C(=O)/C(=C/c2c(Cl)cccc2Cl)SC1=S)NN1CCCCC1
13,> 50 µM (inactive),CN1CCN(NC(=O)CN2C(=O)/C(=C/c3c(F)cccc3Cl)SC2=S)CC1
